Key:
Type in all cases: ADME, organism-based
[1] = Oral bioavailability in rat (dose 60 mg/kg p.o.); details: in vivo
In short: (§1)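 Cannulated male Sprague–Dawley rats (300–350 g), fasted 15 h, given 60 mg/kg by oral gavage under light O2/CO2 anaesthesia in 1 mL 5% DMSO/water at pH 8. Arterial plasma sampled 0–120 min and assayed by fluorescence polarization immunoassay. Cmax is observed; AUC0–120 is trapezoidal. F = AUCpo·dose_iv/(AUCiv·dose_po)×100, using iv 3 mg/kg. Mean ± SEM, 4–5 rats.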

[2] = Maximum plasma concentration at a concentration of 60 mg/kg perorally in rats along with control; set-up: dose 60 mg/kg, route oral; details: rat, po; in short: as §1
[3] = Area under the curve at a concentration of 3 mg/kg in rats, intravenously; set-up: dose 3 mg/kg, route intravenous; details: rat, in vivo, iv, read-out: AUC 120 (converted)
In short: (§2)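 Male Sprague–Dawley rats (300–350 g) with femoral artery cannula, dosed next day at 3 mg/kg in 0.3 mL heparinized saline via lateral tail vein. Arterial blood drawn at 0, 5, 10, 15, 30, 60, 90, 120 min, and plasma frozen at –70 °C. Gentamicin measured by fluorescence polarization immunoassay (LOD 0.30 μg/mL). Cmax is the observed value; AUC0–120 by linear trapezoidal rule. Mean ± SEM, 4–5 rats.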

[4] = Maximum plasma concentration at a concentration of 3 mg/kg in rats, intravenously; set-up: dose 3 mg/kg, route intravenous; details: rat, iv; in short: as §2
[5] = test system: Rattus norvegicus; assay: Bioavailability in rat (dose 3 mg/kg i.v.); details: in vivo, iv
[6] = Area under the curve at a concentration of 60 mg/kg perorally in rats along with control; set-up: dose 60 mg/kg, route oral; details: rat, in vivo, po, read-out: AUC 120 (converted); in short: as §1

Structure (SMILES)	bioavailability [1] [%]	Cmax [2] [ng/mL]	AUC [3] [ng·h/mL]	Cmax [4] [ng/mL]	F [5] [%]	AUC [6] [ng·h/mL]	bioavailability ([1]; read-out: Bioavailabiility) [%]	Bioavailabiility [5] [%]
CNC(C)C1CC[C@H](N)[C@@H](OC2[C@@H](O)[C@@H](O[C@H]3OC[C@H](O)[C@@H](NC)[C@@H]3O)[C@H](N)C[C@@H]2N)O1.O=S(=O)(O)O (stereo partly drawn)	1.4	770	4180	8190	100	1180		
CN[C@@H]1[C@H](O)[C@H](O[C@H]2[C@H](N)C[C@H](N)C(O[C@H]3OC(C(C)N)CC[C@@H]3N)[C@H]2O)OC[C@@H]1O.O=S(=O)(O)O (stereo partly drawn)	1.4	770	4180	8190	100	1180		
CN[C@@H]1C(O)[C@H](O[C@@H]2C(O)C(O[C@H]3OC(CN)CCC3N)[C@@H](N)C[C@H]2N)OC[C@@H]1O.O=S(=O)(O)O (stereo partly drawn)		770	4180	8190		1180	1.4	100

Source: ChEMBL document CHEMBL1148488, “Design, synthesis, and evaluation of a liposaccharide drug delivery agent: application to the gastrointestinal absorption of gentamicin” (J Med Chem, 2004)
